# From PubChem BioAssay
# INS-1E ATP HTS = preserves ATP levels in cytokine-treated INS-1E cells | INS-1E cytokine-induced death, ATP luminescence, 48 h; normalised: neutral wells 0, positive control 100 | protection from cytokine-induced ATP loss, % at 10 µM | actives 0.1% (n = 20,000) | AID 488910;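 active = mean replicate protection from cytokine-induced ATP loss at least 50% and at least 75% of replicates each reaching 50%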
#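 Test system: INS-1E rat cells | Quantity: 8000 cells per well | Medium: Phenol-red-free RPMI with 5% fetal bovine serum | Reagent: Cytokine cocktail of IFN-γ, TNF-α and IL-1β | Doses: One compound concentration, pin transfer | Timing: 48 h co-treatment, 10 min post-lysis read | Technique: Luminescent ATP assay (CellTiter-Glo)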
# YB-1 expression = YB-1 expression inhibition; U2OS, qRT-PCR YB-1 vs CDIP delta delta Cp, 16 h; hits give high values; zero = DMSO, each unit about twofold; delta delta Cp (YB-1 minus CDIP) (concentration not given with the values); actives 0.37% (n = 30,000); AID 434959;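 active = delta delta Cp rounded down to an integer at or above 3, about 3 SD of DMSO wells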;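 also: higher means less YB-1 transcript or more CDIP transcript relative to DMSO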
# T cruzi intra = inhibitors of intracellular Trypanosoma cruzi. activity score (inhibition), % at 5.01 µM. actives 4.9% (n = 22,000). intracellular Trypanosoma cruzi in host cells, plate reader; in the data active = activity score above about 55%;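 also: parasites and compound incubated about four days before reading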
# A number is an active result; . = inactive; ? = inconclusive; / = not tested or not shown. This is one part of a sample in which hits are shown more often than they occur.
SMILES,INS-1E ATP HTS,YB-1 expression,T cruzi intra
C[C@H]1CN([C@@H](C)CO)C(=O)c2cccc(NC(=O)c3nc4ccccc4s3)c2O[C@@H]1CN(C)C(=O)Nc1ccc(C(F)(F)F)cc1,.,.,74
C[C@@H]1CN([C@H](C)CO)C(=O)Cc2cc(NC(=O)C3CCCCC3)ccc2O[C@H]1CN(C)Cc1ccccc1,.,.,.
O=C1N(c2cccc(Cl)c2)C(=Nc2cccc(Cl)c2)SC12CC2,/,.,/
Cc1ccc(S(=O)(=O)Nc2ccc3c(c2)C(=O)N([C@H](C)CO)C[C@H](C)[C@H](CN(C)S(=O)(=O)c2ccc(Cl)cc2)OCCCC[C@@H](C)O3)cc1,.,.,?
CC(C)CC(=O)c1c(O)cc(O)cc1OC1OC(COC(=O)c2cc(O)c(O)c(O)c2)C(O)C(O)C1O (centres undefined),/,.,/
C[C@H]1CN([C@@H](C)CO)C(=O)c2cccc(NC(=O)Nc3ccc4c(c3)OCO4)c2O[C@H]1CN(C)Cc1ccc(C(F)(F)F)cc1,.,.,.
C[C@@H]1CN([C@H](C)CO)C(=O)c2cccc(NC(=O)c3nc4ccccc4s3)c2O[C@@H]1CN(C)C(=O)Nc1ccc(F)cc1,.,.,.
CN(C)CCCC[C@@H]1NC(=O)[C@@H]2C[C@H](C(=O)O)[C@H](c3cccc(OCCO)c3)N2C1=O,/,.,/
CCN(CC)c1ccc(/C=N/NC(=O)CCCCCCC(=O)Nc2ccccc2O)c(O)c1,.,.,66
COc1ccc(S(=O)(=O)N(C)C[C@@H]2Oc3ccc(NS(=O)(=O)c4ccc(F)cc4)cc3CC(=O)N([C@H](C)CO)C[C@@H]2C)cc1,.,.,.
C[C@H](CO)N1C[C@H](C)[C@H](CN(C)Cc2ccc(C(=O)Nc3ccccc3N)cc2)Oc2ccc(NC(=O)Nc3ccc(C(F)(F)F)cc3)cc2C1=O,.,.,.
O=C(NC1CCN(C(=O)c2ccc(Cl)cc2Cl)CC1)c1ccccc1,/,.,/
Cc1noc(C)c1S(=O)(=O)Nc1ccc2c(c1)C(=O)N([C@@H](C)CO)C[C@@H](C)[C@@H](CN(C)Cc1ccc(-c3ccccc3)cc1)O2,.,.,.
COc1ccc(S(=O)(=O)N(C)C[C@@H]2Oc3ncc(C#Cc4ccc(C(F)(F)F)cc4)cc3C(=O)N([C@H](C)CO)C[C@@H]2C)cc1,.,.,82
C[C@H]1CN([C@@H](C)CO)C(=O)c2cccc(NS(=O)(=O)c3cccs3)c2O[C@@H]1CN(C)C,.,.,.
Cc1ccc(S(=O)(=O)N(C)C[C@H]2Oc3ccc(NC(=O)NC(C)C)cc3C(=O)N([C@H](C)CO)C[C@@H]2C)cc1,.,.,.
COc1cc(O)c2c(c1)CCc1cc(OC)c(OC)cc1-2,/,.,/
C[C@H]1CN([C@@H](C)CO)C(=O)c2cccc(NC(=O)Nc3ccc(C(F)(F)F)cc3)c2O[C@@H]1CN(C)Cc1ccc(C(F)(F)F)cc1,.,.,.
C[C@H](CO)N1C[C@H](C)[C@@H](CN(C)C(=O)Nc2ccc(F)cc2)Oc2c(NC(=O)c3nc4ccccc4s3)cccc2C1=O,.,.,.
COc1cc(C(=O)OCC2(O)COC(OCC3OC(Oc4c(OC)cc(CO)cc4OC)C(O)C(O)C3O)C2O)cc(OC)c1O (centres undefined),/,7.15,/
C[C@@H]1CN([C@@H](C)CO)C(=O)c2cccc(NC(=O)C3CC3)c2O[C@@H]1CN(C)C(=O)Nc1ccc2c(c1)OCO2,.,3.7,.
C[C@H](CO)N1C[C@H](C)[C@@H](CN(C)C(=O)Nc2ccc(F)cc2)Oc2c(NC(=O)Nc3ccc(C(F)(F)F)cc3)cccc2C1=O,.,.,.
C[C@H](CO)N1C[C@H](C)[C@H](CN(C)C(=O)Nc2ccccc2)Oc2c(NC(=O)Nc3cccc4ccccc34)cccc2C1=O,.,.,63.4
C=C1CC[C@@]2(OC1)O[C@H]1CC3[C@@H]4CC=C5C[C@H](O[C@@H]6OC[C@H](O)[C@H](O)[C@H]6O[C@@H]6O[C@@H](C)[C@H](O)[C@@H](O)[C@H]6O)C[C@@H](O)[C@]5(C)C4CC[C@]3(C)[C@H]1[C@@H]2C (some centres undefined),/,.,/
CC1(C)Cc2ccccc2C(Nc2nc(-c3ccccc3)cs2)=N1,/,.,/
SMILES,INS-1E ATP HTS,YB-1 expression,T cruzi intra
Cc1noc(C)c1NC(=O)Nc1ccc2c(c1)C(=O)N([C@@H](C)CO)C[C@H](C)[C@H](CN(C)S(=O)(=O)c1cn(C)cn1)O2,.,.,.
O=C(CCCCCCC(=O)Nc1ccccc1O)N/N=C/c1ccc([N+](=O)[O-])s1,.,.,89
C[C@H](CO)N1C[C@H](C)[C@H](CN(C)S(=O)(=O)c2cccc(F)c2)Oc2ncc(C#Cc3ccc(C(F)(F)F)cc3)cc2C1=O,/,.,85
C[C@@H]1CN([C@H](C)CO)C(=O)c2cccc(NC(=O)Nc3cccc4ccccc34)c2O[C@H]1CN(C)C(=O)Nc1ccccc1,.,.,.
COc1ccc(S(=O)(=O)N(C)C[C@H]2Oc3ccc(NS(=O)(=O)c4ccc(F)cc4)cc3CC(=O)N([C@@H](C)CO)C[C@H]2C)cc1,.,.,.
C[C@@H]1CN([C@@H](C)CO)C(=O)Cc2cc(NC(=O)Nc3cccc4ccccc34)ccc2O[C@@H]1CN(C)Cc1ccc2c(c1)OCO2,.,.,.
C[C@H](CO)N1C[C@H](C)[C@@H](CN(C)Cc2ccc(Cl)c(Cl)c2)Oc2c(NC(=O)c3nc4ccccc4s3)cccc2C1=O,.,.,69
COc1c(O)cc2c(=O)oc3c(OC)c(O[C@@H]4OC[C@@H](O)[C@H](O)[C@H]4O)cc4c(=O)oc1c2c34,/,.,/
CNC[C@@H]1Oc2c(NC(=O)C3CC3)cccc2C(=O)N([C@@H](C)CO)C[C@H]1C,.,.,.
C[C@H]1CN([C@@H](C)CO)C(=O)c2cccc(NC(=O)Nc3ccc(C(F)(F)F)cc3)c2O[C@H]1CN(C)C(=O)Nc1ccc(F)cc1,.,.,59.8
C[C@@H]1CCCCO[C@H](CN(C)Cc2ccc(C(=O)Nc3ccccc3N)cc2)[C@@H](C)CN([C@H](C)CO)C(=O)c2cc(NS(=O)(=O)c3ccc(Cl)cc3)ccc2O1,.,.,78
C[C@H](CO)N1C[C@H](C)[C@@H](CN(C)Cc2ccc(C(F)(F)F)cc2)Oc2c(NC(=O)Nc3ccc(F)cc3)cccc2C1=O,.,.,74
COc1ccc(NC(=O)Nc2cccc3c2O[C@H](CN(C)Cc2ccc(C(F)(F)F)cc2)[C@@H](C)CN([C@H](C)CO)C3=O)cc1,.,.,.
C[C@H]1CN([C@@H](C)CO)C(=O)Cc2cc(NC(=O)Nc3ccc4c(c3)OCO4)ccc2O[C@@H]1CN(C)Cc1ccc(C(F)(F)F)cc1,.,.,71.3
COc1ccc(S(=O)(=O)Nc2ccc3c(c2)CC(=O)N([C@@H](C)CO)C[C@@H](C)[C@@H](CN(C)Cc2ccc(C(=O)O)cc2)O3)cc1,.,.,.
C[C@@H]1CN([C@H](C)CO)C(=O)Cc2cc(NS(=O)(=O)c3ccccc3)ccc2O[C@H]1CN(C)C(=O)NC1CCCCC1,.,.,.
Cc1ccc(S(=O)(=O)Nc2ccc3c(c2)CC(=O)N([C@@H](C)CO)C[C@H](C)[C@@H](CN(C)S(=O)(=O)c2ccc(C)cc2)O3)cc1,.,.,.
C[C@@H]1CN([C@@H](C)CO)C(=O)Cc2cc(NC(=O)Nc3cccc4ccccc34)ccc2O[C@@H]1CN(C)Cc1ccc(Cl)c(Cl)c1,.,.,65
